Experimental data collected from several papers.
Each line is one published result; the experiments were not run side by side.
gyrA: DNA gyrase subunit A (gyrA, Escherichia coli K-12, UniProt P0AES4)
gag-pol reverse transcriptase: Gag-Pol polyprotein, reverse transcriptase (gag-pol, Human immunodeficiency virus 1, UniProt P03366)
PDE2A: cGMP-dependent 3',5'-cyclic phosphodiesterase (PDE2A, Homo sapiens, UniProt O00408)

Compound	target	test	setting	IC50 [nM]
COc1c(C(=O)Nc2ccc(C(=O)O)cc2)ccc2nc(-c3cc(NC(=O)C(CC(N)=O)NC(=O)c4ccc(NC(=O)c5ccc(C#N)cc5)cc4)cn3C)[nH]c12 (centres unmarked)	gyrA	enzyme activity, inhibitor	–	10900
COc1ccc(S(=O)(=O)NCCCCNC(=O)c2[nH]c3ccc(Cl)cc3c2S(=O)(=O)c2cc(C)cc(C)c2)cc1	gag-pol reverse transcriptase	enzyme activity, inhibitor, ELISA	–	130
CC(C)Oc1c(NC(=O)c2ccc(NC(=O)[C@H](CC(N)=O)NC(=O)c3ccc(NC(=O)c4ccc(C#N)cn4)cc3)cc2)ccc(C(=O)Nc2ccc(C(=O)O)cc2)c1O	gyrA	enzyme activity, inhibitor	–	900
N#Cc1ccc(Nc2nc(N)cc(Oc3ccc(-c4ccc(C#N)cc4)cc3F)n2)cc1	gag-pol reverse transcriptase	enzyme activity, inhibitor	–	30
CC1(C)C(/C=C/C=C2/N(CCCc3ccccc3)c3ccc(Cl)cc3C2(C)C)=[N+](CCCc2ccccc2)c2ccc(Cl)cc21	Protein arginine N-methyltransferase 6 (PRMT6, Homo sapiens, UniProt Q96LA8)	enzyme activity, inhibitor, radiometric	–	1660
Cc1cc(C(=O)Nc2ccc(C(=O)N[C@@H](CC(N)=O)C(=O)Nc3ccc(C(=O)Nc4ccc(C(=O)Nc5ccc(C(=O)O)cc5)c(O)c4OC(C)C)cc3)cc2)ccc1C#N	gyrA	enzyme activity, inhibitor	–	1600
N#Cc1ccc(COc2cccc(C3CCN(Cc4nc5ccc(C(=O)O)cc5n4C[C@@H]4CCO4)CC3)n2)c(F)c1	Gastric inhibitory polypeptide receptor (GIPR, Homo sapiens, UniProt P48546)	cAMP, antagonist	–	> 10000
Cc1cc(C)cc(S(=O)(=O)c2c(C(=O)NCCCCCNS(=O)(=O)c3ccc(F)cc3)[nH]c3ccc(Cl)cc23)c1	gag-pol reverse transcriptase	enzyme activity, inhibitor, ELISA	–	150
N#Cc1ccc(Nc2nc(N)cc(Oc3ccc(-c4cccc(C#N)c4)cc3)n2)cc1	gag-pol reverse transcriptase	enzyme activity, inhibitor	–	700
CC(C)Oc1c(NC(=O)c2ccc(NC(=O)[C@H](CC(N)=O)NC(=O)c3ccc(NC(=O)c4cccc([N+](=O)[O-])c4)cc3)cc2)ccc(C(=O)Nc2ccc(C(=O)O)cc2)c1O	gyrA	enzyme activity, inhibitor	–	2200
CC(C)c1cccc2c(-c3ccccc3)cc(-c3ccc(-c4ccc(C(=O)O)cc4)[nH]3)nc12	Retinoic acid receptor alpha (RARA, Homo sapiens, UniProt P10276)	reporter gene, antagonist	–	15
N#Cc1ccc(Nc2nc(N)cc(Oc3ccc(-c4cccc(F)c4)cc3)n2)cc1	gag-pol reverse transcriptase	enzyme activity, inhibitor	–	330
COc1ccc(S(=O)(=O)NCCCCCNC(=O)c2[nH]c3ccc(Cl)cc3c2S(=O)(=O)c2cc(C)cc(C)c2)cc1	gag-pol reverse transcriptase	enzyme activity, inhibitor, ELISA	–	160
N#Cc1ccc(Nc2nc(N)cc(Oc3c(F)cc(-c4ccccc4C#N)cc3F)n2)cc1	gag-pol reverse transcriptase	enzyme activity, inhibitor	–	30
COc1ccc2c(Oc3ccc4c(C(=O)Nc5ccccc5N)cccc4c3)ccnc2c1	cAMP-dependent protein kinase catalytic subunit alpha (PRKACA, Homo sapiens, UniProt P17612)	enzyme activity, inhibitor	–	> 500
Cc1cc(C)cc(S(=O)(=O)c2c(C(=O)NCCNS(=O)(=O)c3cccs3)[nH]c3ccc(Cl)cc23)c1	gag-pol reverse transcriptase	enzyme activity, inhibitor, ELISA	–	140
N#C/C(=C\c1cccn1S(=O)(=O)c1ccccc1)S(=O)(=O)c1ccccc1	Protein phosphatase methylesterase 1 (Homo sapiens, UniProt Q9Y570)	enzyme activity, inhibitor	–	> 20000
O=C(Nc1ccn(Cc2ccc(O)cc2C(F)(F)F)n1)c1c(F)cccc1F	5-hydroxytryptamine receptor 3A (HTR3A, Homo sapiens, UniProt P46098)	ion current, inhibitor	–	> 10000
O=C1N=C(Nc2ccccc2)S/C1=C\c1ccccc1OCc1cn(Cc2ccc(Cl)cc2)nn1	Aldo-keto reductase family 1 member A1 (AKR1A1, Homo sapiens, UniProt P14550)	enzyme activity, inhibitor, absorbance	pH 6.2	54000
NC(=O)c1ccc[n+]([C@@H]2O[C@H](COP(=O)([O-])OP(=O)(O)OC[C@H]3O[C@@H](n4cnc5c(N)ncnc54)[C@H](O)[C@@H]3O)[C@@H](O)[C@H]2O)c1	Protein mono-ADP-ribosyltransferase PARP12 (PARP12, Homo sapiens, UniProt Q9H0J9)	enzyme activity, inhibitor	–	73000
CCOC(=O)N1CCC(CN(Cc2ccc(Cl)cc2)Cc2ccc([N+](=O)[O-])s2)C1 (centres unmarked)	Oxysterols receptor LXR-alpha (NR1H3, Homo sapiens, UniProt Q13133)	ligand displacement, radioligand	–	13000

Compound	target	test	setting	IC50 [nM]
Cc1cc(/C=C/C#N)cc(C)c1Nc1ccnc(Nc2ccc(C#N)cc2)n1	gag-pol reverse transcriptase	enzyme activity, inhibitor	–	14
NCc1ccccc1	Secernin-3 (Homo sapiens, UniProt Q0VDG4)	enzyme activity, inhibitor	lysate	> 300000
CNC(=O)c1ccccc1Nc1cc(Nc2cc(C)c(C3CCN(CCCCCCNC(=O)COc4cccc5c4C(=O)N(C4CCC(=O)NC4=O)C5=O)CC3)cc2OC(C)C)ncc1C(F)(F)F (centres unmarked)	Protein-tyrosine kinase 2-beta (PTK2B, Homo sapiens, UniProt Q14289)	enzyme activity, inhibitor	–	296
COc1cc(/C=C2\SC(=O)NC2=O)cc(F)c1OCCNc1nc2c(cnn2C2CCCC2)c(=O)[nH]1	PDE2A	enzyme activity, inhibitor	–	167
Cc1cc(C)cc(S(=O)(=O)c2c(C(=O)NCCCNS(=O)(=O)c3ccccc3)[nH]c3ccc(Cl)cc23)c1	gag-pol reverse transcriptase	enzyme activity, inhibitor, ELISA	–	84
COc1cc(C[C@H]2C(=O)OC[C@@H]2Cc2ccc(OC)c(OC)c2)ccc1O	PDE2A	enzyme activity, inhibitor	–	> 20000
CC(C)Oc1c(NC(=O)c2ccc(NC(=O)[C@H](CC(N)=O)NC(=O)c3ccc(NC(=O)c4cc(=O)c(O)c[nH]4)cc3)cc2)ccc(C(=O)Nc2ccc(C(=O)O)cc2)c1O	gyrA	enzyme activity, inhibitor	–	3600
Cc1cc(C)cc(S(=O)(=O)c2c(C(=O)NCCNS(=O)(=O)c3ccc([N+](=O)[O-])cc3)[nH]c3ccc(Cl)cc23)c1	gag-pol reverse transcriptase	enzyme activity, inhibitor, ELISA	–	100
Cc1ccc(C(=O)Nc2ccc(S(=O)(=O)O)c3cc(S(=O)(=O)O)cc(S(=O)(=O)O)c23)cc1NC(=O)c1cccc(NC(=O)Nc2cccc(C(=O)Nc3cc(C(=O)Nc4ccc(S(=O)(=O)O)c5cc(S(=O)(=O)O)cc(S(=O)(=O)O)c45)ccc3C)c2)c1	P2X purinoceptor 2 (P2RX2, Homo sapiens, UniProt Q9UBL9)	calcium signal, antagonist	–	22500
CC(C)Oc1c(NC(=O)c2ccc(NC(=O)[C@H](CC(N)=O)NC(=O)c3ccc(NC(=O)c4ccc(C#N)cc4)cc3)cc2)ccc(C(=O)O)c1O	gyrA	enzyme activity, inhibitor	–	9400
N#Cc1ccc(Nc2nc(N)cc(Oc3c(F)cc(-c4ccccc4F)cc3F)n2)cc1	gag-pol reverse transcriptase	enzyme activity, inhibitor	–	40
Nc1ncnc2c1c(Cc1cccc3ccccc13)nn2CC1CCNCC1	Tyrosine-protein kinase ABL1 (ABL1, Homo sapiens, UniProt P00519)	enzyme activity, inhibitor	–	> 20000
CC(C)Oc1c(NC(=O)c2ccc(NC(=O)[C@H](CC(N)=O)NC(=O)c3ccc(NC(=O)c4cc(C#N)cn4C)cc3)cc2)ccc(C(=O)Nc2ccc(C(=O)O)cc2)c1O	gyrA	enzyme activity, inhibitor	–	700
Cc1nccc2c1c(=O)n(C)c1cc(OC[C@@H](N)CC(C)C)c(C#N)cc21	Alpha-2A adrenergic receptor (ADRA2A, Homo sapiens, UniProt P08913)	cell-free assay	–	> 30000
Cc1cc(C)cc(S(=O)(=O)c2c(C(=O)NCCNS(=O)(=O)c3ccc(-c4ccccc4)cc3)[nH]c3ccc(Cl)cc23)c1	gag-pol reverse transcriptase	enzyme activity, inhibitor, ELISA	–	180
O=C(Nc1cccc2[nH]ccc12)c1ccc(F)cc1	Alpha-synuclein, monomer (SNCA, Homo sapiens, UniProt P37840)	amyloid aggregation, inhibitor, fluorescence	–	~11600
N#Cc1ccc(Nc2nc(N)cc(Oc3ccc(-c4ccc(C#N)cc4)cc3C#N)n2)cc1	gag-pol reverse transcriptase	enzyme activity, inhibitor	–	30
CC(C)Oc1c(NC(=O)c2ccc(NC(=O)[C@H](CC(N)=O)NC(=O)c3ccc(C#Cc4ccc(C#N)cc4)cc3)cc2)ccc(C(=O)Nc2ccc(C(=O)O)cc2)c1O	gyrA	enzyme activity, inhibitor	–	500
Cc1cc(C)cc(S(=O)(=O)c2c(C(=O)NCCCNS(=O)(=O)c3cccc(F)c3)[nH]c3ccc(Cl)cc23)c1	gag-pol reverse transcriptase	enzyme activity, inhibitor, ELISA	–	130
N#Cc1ccc(Nc2nc(N)cc(Oc3ccc(-c4ccc(C#N)cc4)c(C#N)c3)n2)cc1	gag-pol reverse transcriptase	enzyme activity, inhibitor	–	90
